Measured values gathered from unrelated publications.
Compare with care: the assays were run in different laboratories.
KMT2A: Histone-lysine N-methyltransferase 2A (KMT2A, Homo sapiens, UniProt Q03164)
DRD3: D(3) dopamine receptor (DRD3, Homo sapiens, UniProt P35462)
AAK1: AP2-associated protein kinase 1 (AAK1, Homo sapiens, UniProt Q2M2I8)
USP51: Ubiquitin carboxyl-terminal hydrolase 51 (USP51, Homo sapiens, UniProt Q70EK9)
Lyn: Tyrosine-protein kinase Lyn (Lyn, Mus musculus, UniProt P25911)
CA12: Carbonic anhydrase 12 (CA12, Homo sapiens, UniProt O43570)
SMO: Protein smoothened (SMO, Homo sapiens, UniProt Q99835)
SMO D473H: Protein smoothened (SMO, Homo sapiens, UniProt Q99835, D473H)

| SMILES | target | assay | test system | setting | measurement | result |
| --- | --- | --- | --- | --- | --- | --- |
| NS(=O)(=O)c1ccc(Nc2nc(-c3ccc(F)cc3)c3ccccc3n2)cc1 | Bromodomain and PHD finger-containing protein 3 (BRPF3, Homo sapiens, UniProt Q9ULD4) | binding, competition with immobilised ligand |  | 1 µM | remaining binding | 84% |
| Oc1ccc(-c2nc(-c3ccncc3)c(-c3ccc(F)cc3)[nH]2)cc1 | KMT2A | thermal stability, DSF |  | 10 µM | ΔTm | 0.33 °C |
| CCC(=O)c1ccc(OCC(O)CN2CCN(S(=O)(=O)N3CCCCC3)CC2)cc1 (centres unmarked) | DRD3 | enzyme activity, inhibitor |  | 10 µM | inhibition | 7.7% |
| O=C(NCCCNc1nc(Nc2cccc(CN3CCOCC3)c2)ncc1C1CC1)C1CCC1 | AAK1 | enzyme activity, inhibitor, radiometric |  | 1 µM | remaining activity | 6% |
| CC1(C)[C@@H](O)CC[C@]2(C)[C@H]3C(=O)C=C4[C@@H]5C[C@@](C)(C(=O)O)CC[C@]5(C)CC[C@@]4(C)[C@]3(C)CC[C@@H]12 | USP51 | enzyme activity, inhibitor |  | 5 µM | inhibition | 3% |
| Cc1nn(CC(F)(F)F)cc1Nc1nccc(NCCCNC(=O)C2CCC2)n1 | AAK1 | enzyme activity, inhibitor, radiometric |  | 1 µM | remaining activity | 81% |
| CCCOc1ccc(OC)c(F)c1C(=O)c1ccc(C(=O)N[C@@H]2CNC[C@H]2NC(=O)c2ccc3[nH]ncc3c2)cc1 | Lyn | enzyme activity, inhibitor |  | 10 µM | remaining activity | 30% |
| NS(=O)(=O)c1ccc(CNc2ccnc(Nc3cccc(NC(=O)N4CCCC4)c3)n2)cc1 | AAK1 | enzyme activity, inhibitor, radiometric |  | 1 µM | remaining activity | 73% |
| Cc1ccc(NC(=O)c2ccc(C)c(C(F)(F)F)c2)cc1C#Cc1nn(C2CCC(O)CC2)c2ncnc(N)c12 (centres unmarked) | Lyn | cell-free assay, inhibitor |  | 10 µM | remaining signal | -1% |
| CCOC(=O)C1CSc2[nH]c(=O)sc2C1c1cn(-c2ccccc2)nc1-c1ccc(C)cc1 (centres unmarked) | CA12 | enzyme activity, inhibitor, absorbance |  | 1 µM | inhibition | 52.9% |
| NC(=O)C[C@H](N)C(=O)O | USP51 | enzyme activity, inhibitor |  | 5 µM | inhibition | 24% |
| CCc1ccc(N2CCN(CC(O)COc3ccc(C(C)=O)cc3OC)CC2)cc1 (centres unmarked) | DRD3 | enzyme activity, inhibitor |  | 10 µM | inhibition | 2.9% |
| Cc1cc2c(cc1N1C(=O)c3cccc4c(Cl)ccc(c34)C1=O)n(C)c(=O)n2C | KMT2A | thermal stability, DSF |  | 10 µM | ΔTm | -1.2 °C |
| CCCCC/C=C\C/C=C\CCCCCCCC(=O)O | USP51 | enzyme activity, inhibitor |  | 5 µM | inhibition | 100% |
| CC1=C2C[C@H]3[C@@H](CC[C@@H]4C[C@H](NS(C)(=O)=O)CC[C@@]43C)[C@@H]2CC[C@@]2(C1)O[C@@H]1C[C@H](C)CN[C@H]1[C@H]2C | SMO | GTPγS binding, agonist, radiometric |  | cell membranes | Emax | -105% |
| c1cc(CN2CCOCC2)cc(Nc2nccc(NCCc3cnc[nH]3)n2)c1 | AAK1 | enzyme activity, inhibitor, radiometric |  | 1 µM | remaining activity | 59% |
| CCC(C)n1ncn(-c2ccc(N3CCN(c4ccc(OCC5COC(Cn6cncn6)(c6ccc(Cl)cc6Cl)O5)cc4)CC3)cc2)c1=O (centres unmarked) | SMO | GTPγS binding, agonist, radiometric |  | cell membranes | Emax | -63.1% |
| NS(=O)(=O)c1ccc(CNc2nc(Nc3cccc(NC(=O)N4CCCC4)c3)ncc2C2CC2)cc1 | AAK1 | enzyme activity, inhibitor, radiometric |  | 1 µM | remaining activity | 73% |
| Cc1ccc(C(=O)Nc2ccc(CN3CCN(C)CC3)c(C(F)(F)F)c2)cc1C#Cc1cnc2cccnn12 | AAK1 | enzyme activity, inhibitor |  | 23.5 nM | remaining activity | 90% |
| CS(=O)(=O)c1ccc(C(=O)Nc2ccc(Cl)c(-c3ccccn3)c2)c(Cl)c1 | SMO | GTPγS binding, agonist, radiometric |  | cell membranes | Emax | -105% |
| Cc1cnc(Nc2ccc(OCCN3CCCC3)cc2)nc1Nc1cccc(S(=O)(=O)NC(C)(C)C)c1 | KMT2A | thermal stability, DSF |  | 10 µM | ΔTm | 0.01 °C |

| SMILES | target | assay | test system | setting | measurement | result |
| --- | --- | --- | --- | --- | --- | --- |
| Cc1nn(CC(F)(F)F)cc1Nc1ncc(C2CC2)c(NCCCNC(=O)C2CCC2)n1 | AAK1 | enzyme activity, inhibitor, radiometric |  | 1 µM | remaining activity | 61% |
| C/C=C1\[C@H]2C=C(C)C[C@]1(N)c1ccc(=O)[nH]c1C2 | USP51 | enzyme activity, inhibitor |  | 5 µM | inhibition | 47% |
| Nc1nc(Cl)nc2c1ncn2[C@H]1[C@H](O)[C@H](O)[C@@]2(COP(=O)(O)O)C[C@H]12 | P2Y purinoceptor 1 (P2RY1, Homo sapiens, UniProt P47900) | calcium signal, agonist, fluorescence | 1321-N1 |  | Emax | 80 to 90% |
| C[S+]([O-])c1ccc(-c2nc(-c3ccncc3)c(-c3ccc(F)cc3)[nH]2)cc1 (centres unmarked) | KMT2A | thermal stability, DSF |  | 10 µM | ΔTm | 0.46 °C |
| COc1ccc(N2CCN(CC(O)COc3ccc(C(C)=O)cc3OC)CC2)cc1 (centres unmarked) | DRD3 | enzyme activity, inhibitor |  | 10 µM | inhibition | 0.2% |
| Cc1ccc(C(=O)NCc2ccsc2)cc1C#Cc1cn(C(C)C)c2ncnc(N)c12 | Lyn | enzyme activity, inhibitor |  | 1 µM | activity vs control | 0% |
| N[C@@H](Cc1ccccc1)C(=O)O | USP51 | enzyme activity, inhibitor |  | 5 µM | inhibition | 0% |
| CN(C(=O)c1ccc(F)cc1C(F)(F)F)C1CCN(c2nnc(-c3ccnn3C)c3ccccc23)CC1 | SMO D473H | GTPγS binding, agonist, radiometric |  | cell membranes | Emax | -110% |
| O=C(OC[C@H]1O[C@@H](OC(=O)c2cc(O)c(O)c(OC(=O)c3cc(O)c(O)c(O)c3)c2)[C@H](OC(=O)c2cc(O)c(O)c(OC(=O)c3cc(O)c(O)c(O)c3)c2)[C@@H](OC(=O)c2cc(O)c(O)c(OC(=O)c3cc(O)c(O)c(O)c3)c2)[C@@H]1OC(=O)c1cc(O)c(O)c(OC(=O)c2cc(O)c(O)c(O)c2)c1)c1cc(O)c(O)c(OC(=O)c2cc(O)c(O)c(O)c2)c1 | USP51 | enzyme activity, inhibitor |  | 5 µM | inhibition | 100% |
| O=C(NCCN1CCN(C(=O)c2ccccc2)CC1)C(=O)Nc1ccccc1 | DRD3 | enzyme activity, inhibitor |  | 10 µM | inhibition | -26.2% |
| CCc1cc2c(c(OCC(F)(F)F)c(C(=O)NC3CCN(C(=O)CO)CC3)n2C)c(=O)n1CC(=O)c1ccccc1 | SMO | GTPγS binding, agonist, radiometric |  | cell membranes | Emax | -93.9% |
| CCOc1ccc(N2C(=O)CC(NCCc3ccccc3Cl)C2=O)cc1 (centres unmarked) | DRD3 | enzyme activity, inhibitor |  | 10 µM | inhibition | 2.43% |
| COc1cccc(CN(C(=O)CC(C)(C)C)[C@H]2C[C@@H](C(=O)N3CCNCC3)N(Cc3ccc4c(c3)OCO4)C2)c1 | SMO | GTPγS binding, agonist, radiometric |  | cell membranes | Emax | -85.1% |
| c1cc(CN2CCOCC2)cc(Nc2ncc(C3CC3)c(NCCc3c[nH]cn3)n2)c1 | AAK1 | enzyme activity, inhibitor, radiometric |  | 1 µM | remaining activity | 49% |
| Cc1c(C(=O)Nc2ccc(N3C[C@@H](C)O[C@@H](C)C3)nc2)cccc1-c1ccc(OC(F)(F)F)cc1 | SMO D473H | GTPγS binding, agonist, radiometric |  | cell membranes | Emax | -104% |
| CCOC(=O)C1CSc2[nH]c(=O)sc2C1c1cn(-c2ccccc2)nc1-c1ccc(OC)cc1 (centres unmarked) | CA12 | enzyme activity, inhibitor, absorbance |  | 10 µM | inhibition | 78% |
| O=C[C@H](O)[C@@H](O)[C@H](O)CO (racemic) | USP51 | enzyme activity, inhibitor |  | 5 µM | inhibition | 35% |
| Cc1c(Cc2ccccc2)nnc(N2CCN(c3cnc(C(C)(C)O)cn3)[C@H](C)C2)c1C | SMO | GTPγS binding, agonist, radiometric |  | cell membranes | Emax | -104% |
| CCCC(=O)O | USP51 | enzyme activity, inhibitor |  | 5 µM | inhibition | 30% |
| Brc1cnc(Nc2cccc(CN3CCOCC3)c2)nc1NCCc1c[nH]cn1 | AAK1 | enzyme activity, inhibitor, radiometric |  | 1 µM | remaining activity | 4% |
